Experimental data as given in publication PMC7986984 (Brain, behavior, and immunity, 2020).
Like-named read-outs stand apart in the source and are kept apart here. Marks after values point to notes of the source that are not given here.

What was measured:
[1] = format: in vivo, mice; conditions: for AUC: over 24 h; for Cmax: mice, bolus by oral gavage, 0.25-24 h, n = 6 +/- SEM
[2] = format: in vivo, mice; conditions: for AUC: over 24 h; for Cmax: n = 6 +/- SEM
Caco-2 / THP-1 coculture = assay: Transepithelial electrical resistance; format: cell-based, human; conditions: LPS +, TMF + (AHR antagonist); metabolites 250 ng/mL
How it was run: (§1)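 Caco-2 grown 18 days on 8 μm transwells to TEER 500 ohm×cm2, set over THP-1 differentiated with PMA (15 nM, 48 h). Pretreatment 24 h with fermented supernatant (50 μL/1 mL) or metabolites (250 ng/mL), with or without AHR antagonist TMF. Challenge with LPS 1 μg/ml, IFN-γ and ATP in both compartments. Read-outs: TEER before and after; kynurenine by chemical assay, % control; IL-1β by ELISA, fold over untreated. n = 4 wells; t-test.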

Kynurenine = Kynurenine production; format: cell-based, human; conditions: LPS +, metabolites 250 ng/mL
How it was run: as §1

IL-1β = IL-1β production; format: cell-based, human; conditions: LPS +, ELISA, metabolites 250 ng/mL
How it was run: as §1

[3] = male, mouse, plasma, po, AUC, Chronic BDPP
[4] = male, mouse, plasma, po, AUC, Chronic Synbiotic
[5] = male, mouse, plasma, po, Tmax, Chronic BDPP
[6] = male, mouse, plasma, po, Tmax, Chronic Synbiotic
[7] = male, mouse, brain, po, AUC, Chronic BDPP
[8] = male, mouse, brain, po, AUC, Chronic Synbiotic
[9] = male, mouse, brain, po, Cmax, Chronic BDPP
[10] = male, mouse, brain, po, Cmax, Chronic Synbiotic
[11] = male, mouse, brain, po, Tmax, Chronic BDPP
[12] = male, mouse, brain, po, Tmax, Chronic Synbiotic
[13] = TMF −, fold change from untreated controls

Structure (SMILES) | AUC [1, 3] | AUC [1, 4] | Tmax [1, 5] | Tmax [1, 6] | AUC [2, 7] | AUC [2, 8] | Cmax [2, 9] | Cmax [2, 10] | Tmax [2, 11] | Tmax [2, 12] | other results
COc1cc(-c2oc3cc(O)cc(O)c3c(=O)c2O)ccc1O [3′-MeQUER, Isorhamnetin] | 0.0156 µg·h/mL | 0.0724 µg·h/mL | 15 min | 30 min | 0.0269 µg·h/mL | 0.103 µg·h/mL | 12.2 ± 6.9 ng/mL | 28.4 ± 6.3 ng/mL | 18 min | 60 min | TEER (% Control) (Caco-2 / THP-1 coculture): 73.4 ± 1.2 % Control; Kynurenine (% Change) (Kynurenine; TMF +): 129.9 ± 13.8 % Change; Kynurenine (% Change) (Kynurenine; TMF −): 102.3 ± 9.6τ % Change; IL-1β(Fold Change) (IL-1β; TMF +): 9.4 ± 0.3τ ^* Fold Change; IL-1β(Fold Change) (IL-1β; [13]): 6.5 ± 0.4τ Fold Change
O=C(O)C=Cc1ccc(O)cc1 [4-HCA, 4-Hydroxycinnamic acid] | 0.455 µg·h/mL | 1.67 µg·h/mL | 18 min | 18 min | – | – | – | – | – | – | –
COc1c(O)cc(C(=O)O)cc1O [4-MeGA, 4-O-Methylgallic acid] | 0.336 µg·h/mL | 0.163 µg·h/mL | 30 min | 30 min | 0.0033 µg·h/mL | 0.0068 µg·h/mL | 2.2 ± 0.4 ng/mL | 5 ± 1 ng/mL | 30 min | 18 min | –
COc1cc(O)c2c(=O)c(O)c(-c3ccc(O)c(O)c3)oc2c1 [7′-MeQUER, Rhamnetin] | – | 0.0004 µg·h/mL | – | 30 min | – | 0.00114 µg·h/mL | – | 0.1 ± 0.09 ng/mL | – | 30 min | TEER (% Control) (Caco-2 / THP-1 coculture): 74.5 ± 2.0 % Control; Kynurenine (% Change) (Kynurenine; TMF +): 132.0 ± 13.3 % Change; Kynurenine (% Change) (Kynurenine; TMF −): 119.5 ± 4.3 % Change; IL-1β(Fold Change) (IL-1β; TMF +): 8.1 ± 0.4τ Fold Change; IL-1β(Fold Change) (IL-1β; [13]): 7.9 ± 0.4τ Fold Change
Oc1cc(O)c2c(c1)OC(c1ccc(O)c(O)c1)C(O)C2 (stereo not drawn) [C, Catechin] | – | – | – | – | – | – | – | – | – | – | Tmax ([1]; Plasma, Chronic BDPP): 30 min; Cmax ([1]; Plasma, Chronic BDPP): 55.5 ± 7.8 ng/mL; AUC ([1]; Plasma, Chronic BDPP): 80.6** ng/mL*h; Tmax ([1]; Plasma, Chronic Synbiotic): 60 min; Cmax ([1]; Plasma, Chronic Synbiotic): 0.0098 ± 0.0007 ng/mL; AUC ([1]; Plasma, Chronic Synbiotic): 0.0252 µg·h/mL
COc1cc(CCC(=O)O)ccc1O [DHFA, Dihyroferulic acid] | – | – | – | – | – | – | – | – | – | – | Tmax ([1]; Plasma, Chronic BDPP): 18 min; Cmax ([1]; Plasma, Chronic BDPP): 2.5 ± 0.7 ng/mL; AUC ([1]; Plasma, Chronic BDPP): 0.0307 µg·h/mL; Tmax ([1]; Plasma, Chronic Synbiotic): 18 min; Cmax ([1]; Plasma, Chronic Synbiotic): 0.0077 ± 0.0011 ng/mL; AUC ([1]; Plasma, Chronic Synbiotic): 0.0302 µg·h/mL
Oc1ccc(CCc2cc(O)cc(O)c2)cc1 [DHRSV, Dihydroresveratrol] | 1.05 µg·h/mL | 7.8 µg·h/mL | 60 min | 480 min | – | – | – | – | – | – | –
O=C1CCC(Cc2ccc(O)c(O)c2)O1 (stereo not drawn) [DHVL, 5-(3′,4′-Dihydroxyphenyl)-γ-valerolactone] | 0.123 µg·h/mL | 0.224 µg·h/mL | 30 min | 60 min | – | – | – | – | – | – | –
Oc1cc(O)c2c(c1)O[C@H](c1ccc(O)c(O)c1)[C@H](O)C2 [EC, Epicatechin] | 0.189 µg·h/mL | 0.413 µg·h/mL | 18 min | 18 min | – | – | – | – | – | – | –
COc1cc(/C=C/C(=O)O)ccc1O [FA, Ferulic acid] | – | – | – | – | – | – | – | – | – | – | Tmax ([1]; Plasma, Chronic BDPP): 30 min; Cmax ([1]; Plasma, Chronic BDPP): 28.9 ± 9.7 ng/mL; AUC ([1]; Plasma, Chronic BDPP): 320.9** ng/mL*h; Tmax ([1]; Plasma, Chronic Synbiotic): 30 min; Cmax ([1]; Plasma, Chronic Synbiotic): 0.0226 ± 0.0062 ng/mL; AUC ([1]; Plasma, Chronic Synbiotic): 0.1388 µg·h/mL; Tmax ([2]; Brain, Chronic BDPP): 30 min; Cmax ([2]; Brain, Chronic BDPP): 1.5 ± 0.3 ng/mL; AUC ([2]; Brain, Chronic BDPP): 0.0188 µg·h/mL; Tmax ([2]; Brain, Chronic Synbiotic): 120 min; Cmax ([2]; Brain, Chronic Synbiotic): 0.0023 ± 0.0006 ng/mL; AUC ([2]; Brain, Chronic Synbiotic): 0.02 µg·h/mL
O=C(O)c1cc(O)c(O)c(O)c1 [GA, Gallic acid] | 1.27 µg·h/mL | 2.39 µg·h/mL | 18 min | – | 7.56 µg·h/mL | 4.76 µg·h/mL | 1340 ± 611 ng/mL | 336 ± 112 ng/mL | 18 min | 120 min | –
COc1cc(CC(=O)O)ccc1O [HVA, Homovanillic acid] | 0.205 µg·h/mL | 1.47 µg·h/mL | 60 min | 30 min | 5.92 µg·h/mL | 6.22 µg·h/mL | 296 ± 10 ng/mL | 301 ± 14 ng/mL | 60 min | 60 min | –
O=c1c(O)c(-c2cc(O)c(O)c(O)c2)oc2cc(O)cc(O)c12 [MYR, Myricetin] | 0.0853 µg·h/mL | 0.305 µg·h/mL | 30 min | 18 min | 0.0978 µg·h/mL | 0.578 µg·h/mL | 86.5 ± 38 ng/mL | 118 ± 18 ng/mL | 18 min | 60 min | –
O=C(O)Cc1ccccc1 [PA, Phenylacetic acid] | 8630 µg·h/mL | 8800 µg·h/mL | 30 min | 240 min | 6970 µg·h/mL | 14500 µg·h/mL | 447000 ± 37200 ng/mL | 760000 ± 140000 ng/mL | 30 min | 480 min | –
Oc1cc(O)c2c(c1)O[C@H](c1ccc(O)c(O)c1)[C@H](O)[C@H]2c1c(O)cc(O)c2c1O[C@H](c1ccc(O)c(O)c1)[C@H](O)C2 [PAC-B2, Proanthocyanidin dimer B2] | – | – | – | – | – | – | – | – | – | – | Tmax ([1]; Plasma, Chronic BDPP): 30 min; Cmax ([1]; Plasma, Chronic BDPP): 2.0 ± 0.7 ng/mL; AUC ([1]; Plasma, Chronic BDPP): 0.0015 µg·h/mL; Tmax ([1]; Plasma, Chronic Synbiotic): 30 min; Cmax ([1]; Plasma, Chronic Synbiotic): 0.0027 ± 0.0008 ng/mL; AUC ([1]; Plasma, Chronic Synbiotic): 3.5* ng/mL*h
O=c1c(O)c(-c2ccc(O)c(O)c2)oc2cc(O)cc(O)c12 [QUER, Quercetin] | 0.0461 µg·h/mL | 0.583 µg·h/mL | 18 min | 18 min | 0.142 µg·h/mL | 0.544 µg·h/mL | 89.5 ± 48.3 ng/mL | 98.6 ± 24.7 ng/mL | 18 min | 120 min | –
Oc1ccc(/C=C/c2cc(O)cc(O)c2)cc1 [RSV, t-Resveratrol (−)] | – | – | – | – | – | – | – | – | – | – | Tmax ([1]; Plasma, Chronic BDPP): 30 min; Cmax ([1]; Plasma, Chronic BDPP): 11628.0 ± 1788.0 ng/mL; AUC ([1]; Plasma, Chronic BDPP): 51313.0* ng/mL*h; Tmax ([1]; Plasma, Chronic Synbiotic): 30 min; Cmax ([1]; Plasma, Chronic Synbiotic): 15.785 ± 4.246 ng/mL; AUC ([1]; Plasma, Chronic Synbiotic): 33.1507 µg·h/mL; Tmax ([2]; Brain, Chronic BDPP): 18 min; Cmax ([2]; Brain, Chronic BDPP): 9.5 ± 2.5 ng/mL; AUC ([2]; Brain, Chronic BDPP): 122.3** ng/mL*h; Tmax ([2]; Brain, Chronic Synbiotic): 120 min; Cmax ([2]; Brain, Chronic Synbiotic): 0.0038 ± 0.0002 ng/mL; AUC ([2]; Brain, Chronic Synbiotic): 0.0331 µg·h/mL
COc1cc(C(=O)O)ccc1O [VA, Vanillic acid] | 0.299 µg·h/mL | 0.118 µg·h/mL | 30 min | 18 min | 0.169 µg·h/mL | 0.205 µg·h/mL | 9.7 ± 1 ng/mL | 13.9 ± 1.8 ng/mL | 18 min | 60 min | –

Further lines, with some results ahead:

AUC [1, 3] | AUC [1, 4] | Tmax [1, 5] | Tmax [1, 6] | AUC [2, 7] | AUC [2, 8] | Cmax [2, 9] | Cmax [2, 10] | Tmax [2, 11] | Tmax [2, 12] | Structure (SMILES) | other results
0.138 µg·h/mL | 0.0334 µg·h/mL | 18 min | 18 min | 0.0881 µg·h/mL | 0.291 µg·h/mL | 15.2 ± 3.1 ng/mL | 14.4 ± 3.8 ng/mL | 18 min | 30 min | O=C(O)c1ccc(O)c(O)c1 [3,4-diHBA, 3,4-Dihydroxybenzoic acid] | –
0.74 µg·h/mL | 0.344 µg·h/mL | 30 min | 30 min | 2.2 µg·h/mL | 2.12 µg·h/mL | 100 ± 7 ng/mL | 126 ± 24 ng/mL | 60 min | 120 min | O=C(O)Cc1ccc(O)c(O)c1 [3,4-diHPAA, 3,4-Dihydroxyphenylacetic acid] | –
0.366 µg·h/mL | 0.214 µg·h/mL | 60 min | 60 min | 0.0673 µg·h/mL | 0.146 µg·h/mL | 5.4 ± 0.4 ng/mL | 8.9 ± 1.8 ng/mL | 30 min | 240 min | O=C(O)c1cccc(O)c1 [3-HBA, 3-Hydroxybenzoic acid] | –
0.606 µg·h/mL | 1.08 µg·h/mL | 60 min | 18 min | 0.029 µg·h/mL | 0.0412 µg·h/mL | 2.7 ± 0.3 ng/mL | 3.2 ± 0.5 ng/mL | 30 min | 30 min | O=C(O)Cc1cccc(O)c1 [3-HPAA, 3-Hydroxyphenylacetic acid] | –
0.0047 µg·h/mL | 0.06 µg·h/mL | 60 min | 120 min | – | – | – | – | – | – | O=C(O)CCc1cccc(O)c1 [3-HPPA, 3-(3-Hydroxyphenyl)propionic acid] | –
0.866 µg·h/mL | 1.28 µg·h/mL | – | 1440 min | 1.7 µg·h/mL | 6.68 µg·h/mL | 108 ± 19.3 ng/mL | 448 ± 15 ng/mL | 0 min | 480 min | O=C(O)c1ccc(O)cc1 [4-HBA, 4-Hydroxybenzoic acid] | –
0.0017 µg·h/mL | 0.0059 µg·h/mL | 18 min | 120 min | – | – | – | – | – | – | O=C(O)CNC(=O)c1ccc(O)cc1 [4-HHA, 4-Hydroxyhippuric acid] | –
0.889 µg·h/mL | 1.32 µg·h/mL | 60 min | 240 min | 0.518 µg·h/mL | 1.81 µg·h/mL | 22.4 ± 11.6 ng/mL | 111 ± 7.2 ng/mL | 60 min | 480 min | O=C(O)CNC(=O)c1ccccc1 [HA, Hippuric acid] | –
